# Measurements published in ChEMBL document CHEMBL2086227, “Synthesis and evaluation of anticonvulsant and antidepressant activities of 5-alkoxytetrazolo[1,5-c]thieno[2,3-e]pyrimidine derivatives” (Eur J Med Chem, 2012).
# The source made the active and inactive calls. The calls are words filed in the database; no cut-off is given here.
# What was measured:
# Mus musculus [1] = test: Antidepressant activity in Kunming mouse assessed as decrease in immobility time at 100 mg/kg, ip measured for last 4 mins of 6 mins test after 30 mins post dose by forced swimming test relative to control; format: functional; parameters: scale not given: the % may be the effect or the level left; settings: route intraperitoneal
# In short: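 Mice were dosed ip with compounds at 100 mg/kg, suspended in 3% Tween 80 in 0.9% NaCl (0.05 mL/20 g); controls got 3% aqueous Tween 80. After 30 min each mouse was placed in a water-filled cylinder (water depth 10 cm, 23–25 °C) for 6 min. Upright floating with only slight movements was scored as immobility, timed over the last 4 min. Mean ± S.E.M., n = 8.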
# Mus musculus [2] = test: Anticonvulsant activity in Kunming mouse assessed as protection against maximal electroshock-induced seizure at 300 mg/kg, ip; format: functional, organism-based; parameters: dose 300 mg/kg
# In short: (§1)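 Mice held on a 12-h light/dark cycle at 23 ± 2 °C with free food and water. Compounds were given ip as suspensions in aqueous Tween 80 (3% v/v, 0.9% NaCl) at 0.05 mL/20 g body weight. The maximal electroshock test was scored as number of animals protected over number tested.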
# Mus musculus [3] = test: Anticonvulsant activity in Kunming mouse assessed as protection against maximal electroshock-induced seizure at 30 mg/kg, ip; format: functional, organism-based; parameters: dose 30 mg/kg; in short: as §1
# Mus musculus [4] = test: Anticonvulsant activity in Kunming mouse assessed as protection against maximal electroshock-induced seizure at 100 mg/kg, ip; format: functional, organism-based; parameters: dose 100 mg/kg; in short: as §1
# Mus musculus [5] = test: Toxicity in Kunming mouse assessed as increase in locomotor activity at 100 mg/kg, ip administered 60 mins prior to test measured for 3 mins by open-field test; format: organism-based; parameters: dose 100 mg/kg, route intraperitoneal; settings: in vivo, 0.05 h
# In short: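 Open-field exploratory activity was recorded for 3 min, starting 60 min after ip dosing in 3% Tween 80/0.9% NaCl vehicle. Counts were taken for locomotion (line crossings), rearing (standing on hind legs) and grooming, and compared with a vehicle control group.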
SMILES,Activity (Mus musculus [1]),Activity (Mus musculus [2]),Activity (Mus musculus [3]),Activity (Mus musculus [4]),Activity (Mus musculus [5])
CNCCC(Oc1ccc(C(F)(F)F)cc1)c1ccccc1 (stereo not drawn) [FLUOXETINE],58.09%,,,,
Cc1ccc(Oc2nc3ccsc3c3nnnn23)cc1,36.6%,inactive,inactive,inactive,
c1ccc(Oc2nc3ccsc3c3nnnn23)cc1,26.46%,,inactive,inactive,
Cc1cccc(Oc2nc3ccsc3c3nnnn23)c1,39.04%,inactive,inactive,inactive,
c1ccc2c(Oc3nc4ccsc4c4nnnn34)cccc2c1,9.25%,inactive,inactive,inactive,
FC(F)(F)c1ccc(Oc2nc3ccsc3c3nnnn23)cc1,25.16%,inactive,inactive,inactive,
Clc1ccccc1Oc1nc2ccsc2c2nnnn12,40.17%,inactive,inactive,inactive,
Clc1ccc(Oc2nc3ccsc3c3nnnn23)cc1,35.63%,inactive,inactive,inactive,
Clc1cccc(Oc2nc3ccsc3c3nnnn23)c1,15.42%,inactive,inactive,inactive,
Nc1ccccc1Oc1nc2ccsc2c2nnnn12,22.8%,Active,inactive,,
COc1cccc(Oc2nc3ccsc3c3nnnn23)c1,37.41%,inactive,inactive,inactive,
c1cnc2c(Oc3nc4ccsc4c4nnnn34)cccc2c1,23.62%,inactive,inactive,inactive,
Cc1ccccc1Oc1nc2ccsc2c2nnnn12,36.44%,inactive,inactive,inactive,
COc1ccccc1Oc1nc2ccsc2c2nnnn12,26.05%,inactive,inactive,inactive,
Nc1cccc(Oc2nc3ccsc3c3nnnn23)c1,27.59%,,inactive,inactive,
Brc1ccc(Oc2nc3ccsc3c3nnnn23)cc1,10.06%,Active,inactive,,
Clc1ccc(Oc2nc3ccsc3c3nnnn23)c(Cl)c1,51.62%,inactive,inactive,inactive,Non-toxic
COc1ccc(Oc2nc3ccsc3c3nnnn23)cc1,46.18%,inactive,inactive,inactive,
Fc1ccccc1Oc1nc2ccsc2c2nnnn12,9.33%,inactive,inactive,inactive,
Fc1cccc(Oc2nc3ccsc3c3nnnn23)c1,25.73%,inactive,inactive,inactive,
Fc1ccc(Oc2nc3ccsc3c3nnnn23)cc1,18.18%,inactive,inactive,inactive,
